Source: ChEMBL document CHEMBL1128731, “Furanfurin and thiophenfurin: two novel tiazofurin analogues. Synthesis, structure, antitumor activity, and interactions with inosine monophosphate dehydrogenase” (J Med Chem, 1995)
pIC50: −log10 of the molar value.

Tests used:
[1] = test system: HL-60; assay: Inhibitory concentration against HL-60 human promyelocytic leukemia; assay type: functional, cell-based
Outline: (§1)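 Cells in log phase plated with a range of drug concentrations (B16 5×10^3 cells/well; P388, L1210, LLC 10^4 cells/well; HL-60, K562, LoVo 2.5×10^5 cells/well). Growth read by modified MTT after 72 h drug contact at 37 °C. IC50 taken as the concentration reducing optical absorption by 50%, from Chou regression analysis. Maximum concentration tested 200 μM.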

[2] = test system: K562; assay: Compound was tested for its effect on AMP ribonucleotide levels of K562 cell at 10 uM concentration; assay type: functional, Homo sapiens
Outline: (§2)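 K562 cells (1×10^7) were treated with saline or agent for 2 h at 37 °C, harvested by centrifugation and washed with cold saline. They were extracted with cold 10% trichloroacetic acid, neutralized with 0.5 M tri-n-octylamine in freon, and analyzed by HPLC. Levels are in nmol/g and expressed as % of saline control. Significance was set at p < 0.05.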

[3] = test system: K562; assay: Inhibitory concentration against K562 human myelogenous leukemia cell line; assay type: functional, cell-based; outline: as §1
[4] = test system: K562; assay: Compound was tested for its effect on ADP ribonucleotide levels of K562 cell at 100 uM concentration; assay type: functional, Homo sapiens; outline: as §2
[5] = test system: Mus musculus; assay: Average weight change of mice from onset to termination of drug treatment at 400 mg/kg dose; early death due to toxicity; assay type: functional, organism-based; set-up: dose 400 mg/kg
Outline: (§3)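 Female BD2F1 mice (8 weeks, 20–22 g), eight per group, injected ip with 10^5 L1210 cells on day 0. From 24 h later, drug in 0.9% NaCl was given ip once daily for 9 days. Body weight change was averaged from onset to termination of treatment. Early deaths from toxicity were recorded.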

[6] = test system: K562; assay: Compound was tested for its effect on ATP ribonucleotide levels of K562 cell at 50 uM concentration; assay type: functional, Homo sapiens; outline: as §2
[7] = test system: K562; assay: Compound was tested for its effect on GDP ribonucleotide levels of K562 cell at 100 uM concentration; assay type: functional, Homo sapiens; outline: as §2
[8] = test system: K562; assay: Compound was tested for its effect on CTP ribonucleotide levels of K562 cell at 10 uM concentration; assay type: functional, Homo sapiens; outline: as §2
[9] = test system: K562; assay: Compound was tested for its effect on GDP ribonucleotide levels of K562 cell at 50 uM concentration; assay type: functional, Homo sapiens; outline: as §2
[10] = test system: K562; assay: Compound was tested for its effect on UDP ribonucleotide levels of K562 cell at 10 uM concentration; assay type: functional, Homo sapiens; outline: as §2
[11] = test system: K562; assay: Compound was tested for its effect on ATP ribonucleotide levels of K562 cell at 100 uM concentration; assay type: functional, Homo sapiens; outline: as §2
[12] = test system: Mus musculus; assay: Compound was tested for ratio of survival time of treated to control mice x100 at 100 mg/kg dose; assay type: functional
Outline: (§4)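 Female BD2F1 mice (8 weeks old, 20–22 g), eight per group, injected ip with 10^5 L1210 leukemia cells on day 0. Starting 24 h later, drug dissolved in 0.9% NaCl given ip once daily for 9 consecutive days. % T/C = survival time of treated/control mice × 100. Body weight change tracked from start to end of treatment.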

[13] = IC50 ratio against bone marrow samples to HL-60; assay type: functional
Outline: (§5)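 Antiproliferative assay scoring [125I]-5-iodo-2'-deoxyuridine incorporation into DNA after 72 h drug–cell contact. Run on normal human bone marrow from five donors and in three assays on HL-60. Ratio is antilog(mean log IC50 or IC90) on bone marrow over the same on HL-60. Range limits are antilog(mean log IC50 ± 2SD).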

[14] = species: Homo sapiens; assay: Inhibitory concentration range against human bone marrow; assay type: functional, organism-based; outline: as §5
[15] = test system: K562; assay: Compound was tested for its effect on NAD ribonucleotide levels of K562 cell at 50 uM concentration; assay type: functional, Homo sapiens; outline: as §2
[16] = test system: K562; assay: Compound was tested for its effect on CDP ribonucleotide levels of K562 cell at 100 uM concentration; assay type: functional, Homo sapiens; outline: as §2
[17] = test system: K562; assay: Compound was tested for its effect on IMP ribonucleotide levels of K562 cell at 100 uM concentration; assay type: functional, Homo sapiens; outline: as §2
[18] = test system: K562; assay: Compound was tested for its effect on CDP ribonucleotide levels of K562 cell at 50 uM concentration; assay type: functional, Homo sapiens; outline: as §2
[19] = test system: K562; assay: Compound was tested for its effect on UMP ribonucleotide levels of K562 cell at 100 uM concentration; assay type: functional, Homo sapiens; outline: as §2
[20] = test system: K562; assay: Compound was tested for its effect on UMP ribonucleotide levels of K562 cell at 50 uM concentration; assay type: functional, Homo sapiens; outline: as §2
[21] = test system: K562; assay: Compound was tested for its effect on IMPDH activity against K562 cells at 100 uM concentration; assay type: functional, Homo sapiens
Outline: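 Log-phase K562 cells (1×10^6/mL) were exposed to saline or agent for 2 h at 37 °C, washed and lysed (Tris-HCl pH 7.4, NaCl, MgCl2, 0.5% NP-40, aprotinin). The cleared supernatant was incubated 30 min at 37 °C with 286 μM [2,8-3H]IMP and 1 mM NAD. Tritium release was counted by scintillation. Activity is nmol XMP/h/mg protein, also given as % of control.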

[22] = test system: B16; assay: Inhibitory concentration against B16 melanoma cell lines; assay type: functional, cell-based; conditions: Mus musculus; outline: as §1
[23] = test system: Mus musculus; assay: Compound was tested for ratio of survival time of treated to control mice x100 at 6.2 mg/kg dose; assay type: functional; outline: as §4
[24] = test system: K562; assay: Compound was tested for its effect on IMP ribonucleotide levels of K562 cell at 50 uM concentration; assay type: functional, Homo sapiens; outline: as §2
[25] = test system: K562; assay: Compound was tested for its effect on ADP ribonucleotide levels of K562 cell at 10 uM concentration; assay type: functional, Homo sapiens; outline: as §2
[26] = test system: K562; assay: Compound was tested for its effect on AMP ribonucleotide levels of K562 cell at 100 uM concentration; assay type: functional, Homo sapiens; outline: as §2
[27] = test system: Mus musculus; assay: Average weight change of mice from onset to termination of drug treatment at 100 mg/kg dose; early death due to toxicity; assay type: functional, organism-based; set-up: dose 100 mg/kg; outline: as §3
[28] = test system: K562; assay: Compound was tested for its effect on UTP ribonucleotide levels of K562 cell at 50 uM concentration; assay type: functional, Homo sapiens; outline: as §2
[29] = test system: K562; assay: compound was tested for its effect on IMPDH activity against K562 cells at 50 uM concentration; assay type: functional, Homo sapiens
Outline: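 K562 cells (1×10^6/mL, log phase) exposed 2 h at 37 °C to 10, 50 or 100 μM drug, or to saline. Cells washed and lysed in Tris-HCl pH 7.4/NaCl/MgCl2/NP-40/aprotinin, and the 13000g supernatant used as enzyme. Enzyme incubated 30 min at 37 °C with 286 μM [2,8-3H]IMP and 1 mM NAD. Tritium release counted; activity in nmol XMP/h/mg protein, as % of saline control.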

[30] = test system: Mus musculus; assay: Average weight change of mice from onset to termination of drug treatment at 6.2 mg/kg dose; assay type: functional; outline: as §3
[31] = test system: K562; assay: Compound was tested for its effect on UTP ribonucleotide levels of K562 cell at 10 uM concentration; assay type: functional, Homo sapiens; outline: as §2
[32] = test system: K562; assay: Compound was tested for its effect on NAD ribonucleotide levels of K562 cell at 100 uM concentration; assay type: functional, Homo sapiens; outline: as §2
[33] = test system: K562; assay: Compound was tested for its effect on GTP ribonucleotide levels of K562 cell at 10 uM concentration; assay type: functional, Homo sapiens; outline: as §2

NC(=O)c1csc([C@@H]2O[C@H](CO)[C@@H](O)[C@H]2O)c1
pIC50 [1]: 4.86
Control [2]: 156%
pIC50 [3]: 5.06
Control [4]: 105%
Change [5]: Toxic
Control [6]: 88%
Control [7]: 77%
Control [8]: 32%
Control [9]: 79%
Control [10]: 134%
Control [11]: 81%
T/C [12]: <100%
Ratio [13]: 21.9
pIC50 [14]: 4.67
Control [15]: 66%
Control [16]: 99%
Control [17]: 689%
Control [18]: 82%
Control [19]: 107%
Control [20]: 115%
Activity [21]: 1.07
pIC50 [22]: 4.59
T/C [23]: 155%
Control [24]: 594%
Control [25]: 122%
Control [26]: 131%
Change [27]: Toxic
Control [28]: 99%
Control [29]: 37%
Change [30]: 8.5%
Control [31]: 91%
Control [32]: 63%
Control [33]: 71%
